Common to all, as to type: functional, cell-based
Test [1] concerns CCRF-CEM. The test can be described thus: The compound was tested for cytostatic activity against CEM cells. Conditions: Homo sapiens. An outline of the steps:
(§1)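 Human T4-lymphocyte CEM or Molt cells were seeded at 5–7.5 × 10⁴ cells per well with test compound. They grew for 72 h at 37 °C in humidified, CO₂-controlled air and were then counted with a Coulter counter. IC50 is the compound concentration that cut viable cell number by 50%.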

For a further test, the system named is MOLT-4. Put plainly: The compound was tested for cytostatic activity against human T4-lymphocyte molt(molt 4/C8). The essentials: as §1
Test [2] relates to FM3A. Put plainly: The compound was tested for cytostatic activity against mammary FM3A cells. The conditions noted are these: Mus musculus. An outline of the steps:
(§2)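 Murine L1210 leukemia or FM3A mammary carcinoma cells went in at 5–7.5 × 10⁴ per well alongside test compound. Proliferation ran 48 h at 37 °C in a humidified CO₂-controlled atmosphere, followed by Coulter counter cell counts. IC50 is the concentration reducing viable cells by 50%.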

For another test, the system named is L1210. Put plainly: The compound was tested for cytostatic activity against murine leukemia L1210 cells. Conditions: Mus musculus. The essentials: as §2
Test [3] has as its system CCRF-CEM. Put plainly: The compound was tested for cytostatic activity against human CEM cells. The essentials: as §1
Test [4] has as its system FM3A. Put plainly: The compound was tested for cytostatic activity against murine mammary FM3A cells. The conditions noted are these: Mus musculus. The essentials:
as §2

This passage reports IC50 results from ChEMBL document CHEMBL1132352, “5'-Phosphoramidates and 5'-diphosphates of 2'-O-allyl-beta-D-arabinofuranosyluracil, -cytosine, and -adenine: inhibition of ribonucleotide reductase” (J Med Chem, 1999).

As a reminder, the IC50 is the midpoint of a concentration-inhibition curve.

Consider `C=CCO[C@H]1[C@H](O)[C@@H](CO)O[C@H]1n1ccc(N)nc1=O`, for which the concentration for half-maximal inhibition (IC50) was 61 µM in the test on CCRF-CEM [1], greater than 500 µM in the test with MOLT-4, 325 µM with FM3A [2] and 38 µM in the test with L1210.
The matching figures for `C=CCO[C@H]1[C@H](O)[C@@H](COP(=O)(NC(C)C(=O)OCC)Oc2ccccc2)O[C@H]1n1ccc(N)nc1=O` (stereo not given in full): greater than 200 µM, greater than 200 µM, greater than 200 µM and greater than 200 µM.
As to `C=CCO[C@H]1[C@H](O)[C@@H](CO)O[C@H]1n1ccc(=O)[nH]c1=O`, the IC50 in the test with CCRF-CEM [3], in the test with MOLT-4, in the test on L1210 and in the test with FM3A [4] was greater than 500 µM throughout.
Take `C=CCO[C@H]1[C@H](O)[C@@H](CO)O[C@H]1n1cnc2c(N)ncnc21`: the half-inhibitory concentration (IC50) in the test on CCRF-CEM [1] was determined as 79 µM; with MOLT-4, 285 µM; in the test on FM3A [2], 316 µM; with L1210 it was 181 µM.
The matching figures for `C=CCO[C@H]1[C@H](O)[C@@H](COP(=O)(NC(C)C(=O)OCC)Oc2ccccc2)O[C@H]1n1ccc(=O)[nH]c1=O` (stereo not given in full): greater than 200 µM, greater than 200 µM, greater than 200 µM and greater than 200 µM.
